Laboratory results published in ChEMBL document CHEMBL4765453, “Phenanthrolinic analogs of quinolones show antibacterial activity against M. tuberculosis” (Eur J Med Chem, 2020).
Converted amounts (≈) assume the structure as drawn.

System: Mycobacterium tuberculosis
Test: Antibacterial activity against Mycobacterium bovis BCG measured after 7 days by resazurin microtiter assay
Format: functional
Details: variant bovis BCG, 168 h, time 7 day
Summary of the method: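 Resazurin microtiter assay with two-fold drug dilutions in complete 7H9 broth. Exponential-phase cells are diluted to a final OD600 of 0.005 in 7H9 without Tween. Incubation is 7 days at 37°C, then 0.01% resazurin is added and plates are held 24 h more. MIC is the lowest concentration preventing the blue-to-pink change. Each MIC is determined three times in duplicate experiments.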

| Structure (SMILES) | MIC90 [µM] |
| --- | --- |
| NCC[C@H](O)C(=O)N[C@@H]1C[C@H](N)[C@@H](O[C@H]2O[C@H](CN)[C@@H](O)[C@H](O)[C@H]2O)[C@H](O)[C@H]1O[C@H]1O[C@H](CO)[C@@H](O)[C@H](N)[C@H]1O [AMIKACIN] | 0.46 (≈ 0.269 µg/mL) |
| CCn1cc(C(=O)O)c(=O)c2cc([N+](=O)[O-])c3cccnc3c21 | 2.67 (≈ 0.836 µg/mL) |
| CCOC(=O)c1cn(CC)c2c(cc([N+](=O)[O-])c3cccnc32)c1=O | 2.5 (≈ 0.853 µg/mL) |
| Cn1cc(C(=O)O)c(=O)c2cc([N+](=O)[O-])c3cccnc3c21 | 1.4 (≈ 0.419 µg/mL) |
| CC1COc2c(N3CCN(C)CC3)c(F)cc3c(=O)c(C(=O)O)cn1c23 (stereo unspecified) [OFLOXACIN] | 1.73 (≈ 0.625 µg/mL) |
| CCOC(=O)c1cn(C)c2c(cc([N+](=O)[O-])c3cccnc32)c1=O | 2.35 (≈ 0.769 µg/mL) |
